Source: ChEMBL document CHEMBL4311987, “Discovery of novel allosteric site and covalent inhibitors of FBPase with potent hypoglycemic effects” (Eur J Med Chem, 2019)
The source made the active and inactive calls. The rule behind the calls is not given here.

Legend:
Hepatocyte [1] = test: Inhibition of glucose production in C57BLKS rat Primary hepatocytes at 400 uM incubated for 3 hrs by glucose assay kit method relative to control; type: functional
In short: (§1)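 Rat primary hepatocytes cultured overnight in DMEM/10% FBS, then pretreated with compounds for 3 h in fresh medium. Switched to glucose-free DMEM with 2 mM sodium pyruvate, 20 mM sodium lactate and compound for 3 h. Medium glucose measured with a kit and normalized to BCA protein. Pathological arm adds 1 µM dexamethasone plus 200 µM cAMP for 3 h. Means ± SEM, n=4.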

Hepatocyte [2] = test: Inhibition of glucose production in cAMP and Dex pre-treated C57BLKS rat Primary hepatocytes incubated for 3 hrs by glucose assay kit method; type: functional, cell-based; in short: as §1
[3] = Acute toxicity in C57BL/6 mouse assessed as allergic action at 600 mg/kg, po observed for 14 days; type: organism-based; settings: in vivo, 336 h
In short: (§2)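 Sixteen male C57BL/6 mice, 8 weeks old, were randomised into two groups. Each group got a single oral dose on day 1, either vehicle or 600 mg/kg. Animals were watched for 14 days for mortality, body-weight loss and allergic reactions, against controls.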

Hepatocyte [4] = test: Inhibition of lipid accumulation in C57BLKS rat Primary hepatocytes assessed as reduction in insulin and glucose-induced TG level at 100 uM incubated for 24 hrs; type: functional, cell-based
In short: (§3)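 After overnight culture in DMEM, rat primary hepatocytes pretreated with compounds, then held in 25 mM glucose plus 500 nM insulin for 24 h to induce lipid accumulation. Triglyceride and total cholesterol measured with assay kits and normalized to BCA protein. Means ± SEM of four independent experiments.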

Hepatocyte [5] = test: Inhibition of glucose production in cAMP and Dex pre-treated C57BLKS rat Primary hepatocytes at 100 uM incubated for 3 hrs by glucose assay kit method; type: functional; in short: as §1
Hepatocyte [6] = test: Inhibition of glucose production in C57BLKS rat Primary hepatocytes incubated for 3 hrs by glucose assay kit method; type: functional, cell-based; in short: as §1
[7] = Cytotoxicity against C57BLKS rat Primary hepatocytes assessed as cell viability incubated for 6 hrs by SRB assay; type: cell-based, Hepatocyte; settings: read-out: Activity
In short: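 Rat primary hepatocytes under physiological conditions exposed to compounds for 6 h. Viability read by sulforhodamine B staining. Means ± SEM of four independent experiments.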

[8] = Acute toxicity in C57BL/6 mouse assessed as mortality at 600 mg/kg, po observed for 14 days; type: organism-based; settings: in vivo, 336 h; in short: as §2
Hepatocyte [9] = test: Inhibition of lipid accumulation in C57BLKS rat Primary hepatocytes assessed as reduction in insulin and glucose-induced TC level incubated for 24 hrs; type: functional, cell-based; in short: as §3
[10] = biological target: Fructose-1,6-bisphosphatase 1 (Homo sapiens, UniProt P09467, C93S); test: Inhibition of human FBPase C92S mutant expressed in Escherichia coli BL21 (DE3) using FBP as substrate incubated for 5 mins by malachite green dye based spectrophotometry
Chain of Fructose-1,6-bisphosphatase 1 (Homo sapiens, UniProt P09467, C93S) (P09467 2-338 C93S limits assumed): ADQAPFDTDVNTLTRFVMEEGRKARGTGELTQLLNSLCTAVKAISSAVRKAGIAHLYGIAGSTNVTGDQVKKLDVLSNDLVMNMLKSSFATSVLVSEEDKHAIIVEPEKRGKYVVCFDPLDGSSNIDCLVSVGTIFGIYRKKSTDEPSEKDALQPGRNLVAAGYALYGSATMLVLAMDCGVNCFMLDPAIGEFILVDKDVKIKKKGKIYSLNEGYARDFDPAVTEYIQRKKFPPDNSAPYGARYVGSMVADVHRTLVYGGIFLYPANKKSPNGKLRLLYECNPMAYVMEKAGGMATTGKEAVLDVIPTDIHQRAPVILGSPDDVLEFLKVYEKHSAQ
In short: (§4)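 Recombinant human FBPase (wild type or point mutants) was expressed in E. coli BL21 (DE3), purified and stored in 50% glycerol at -20 °C. Reactions ran 5 min at 37 °C, and released phosphate was read by malachite green.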

Hepatocyte [11] = test: Cytotoxicity against C57BLKS rat Primary hepatocytes assessed as cell viability by measuring cellular protein level at 10 to 300 uM by bicinchoninic acid method; type: cell-based
In short: (§5)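 Primary hepatocytes isolated from rat, cultured overnight in DMEM with 10% FBS, then exposed to compounds. Cellular protein per group measured by bicinchoninic acid (BCA) method as a viability control. The same protein values serve to normalize glucose, TG and TC contents. Pathological stimulation where applicable: 1 µM dexamethasone plus 200 µM cAMP, or 25 mM glucose plus 500 nM insulin for 24 h. Means ± SEM, four independent experiments.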

Hepatocyte [12] = test: Inhibition of lipid accumulation in C57BLKS rat Primary hepatocytes assessed as reduction in insulin and glucose-induced TG level at 10 uM incubated for 24 hrs; type: functional, cell-based; in short: as §3
Hepatocyte [13] = test: Cytotoxicity against C57BLKS rat Primary hepatocytes assessed as cell viability by measuring cellular protein level at 10 to 100 uM in presence of cAMP and Dex by bicinchoninic acid method; type: cell-based; in short: as §5
[14] = Acute toxicity in C57BL/6 mouse assessed as weight loss at 600 mg/kg, po observed for 14 days; type: organism-based; settings: in vivo, 336 h; in short: as §2
Hepatocyte [15] = test: Inhibition of lipid accumulation in C57BLKS rat Primary hepatocytes assessed as reduction in insulin and glucose-induced TC level at 10 uM incubated for 24 hrs; type: functional, cell-based; in short: as §3
Homo sapiens = species: Homo sapiens; test: Selectivity index, ratio of IC50 for human FBPase D127A mutant expressed in Escherichia coli BL21 (DE3) to IC50 for human FBPase expressed in Escherichia coli BL21 (DE3)
In short: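 IC50 values for each FBPase point mutant and for wild-type human FBPase came from the same malachite-green assay. The index is mutant IC50 divided by wild-type IC50.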

[16] = biological target: T1, Fructose-1,6-bisphosphatase 1 (Homo sapiens) (UniProt P09467); test: Inhibition of human FBPase expressed in Escherichia coli BL21 (DE3) at 10 times of IC50 using FBP as substrate incubated for 30 to 180 mins mins by malachite green dye based spectrophotometry
T1 sequence (whole entry): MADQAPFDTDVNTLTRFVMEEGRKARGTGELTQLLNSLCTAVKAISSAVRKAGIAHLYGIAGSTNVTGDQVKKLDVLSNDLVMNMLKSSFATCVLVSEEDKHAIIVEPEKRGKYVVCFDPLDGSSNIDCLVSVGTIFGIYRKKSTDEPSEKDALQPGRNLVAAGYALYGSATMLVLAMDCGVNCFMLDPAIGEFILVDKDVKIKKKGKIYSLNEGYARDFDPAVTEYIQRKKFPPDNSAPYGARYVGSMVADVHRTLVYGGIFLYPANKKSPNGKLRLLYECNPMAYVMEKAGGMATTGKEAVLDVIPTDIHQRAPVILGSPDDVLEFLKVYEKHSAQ
In short: (§6)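 Activity was started with 0.4 mM FBP and 0.8 mM Mg2+. Reactions were stopped with 1 M perchloric acid at 30, 60, 90, 120, 150 and 180 min, and phosphate was then detected by malachite green.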

[17] = biological target: T1, Fructose-1,6-bisphosphatase 1 (Homo sapiens); test: Binding affinity to human FBPase expressed in Escherichia coli BL21 (DE3) incubated for 2 hrs by LC-MS analysis
[18] = biological target: T1, Fructose-1,6-bisphosphatase 1 (Homo sapiens); test: Reversible inhibition of human FBPase expressed in Escherichia coli BL21 (DE3) at 20 times diluted IC50 using FBP as substrate preincubated for 30 to 180 mins followed by 20 fold compound dilution by malachite green dye based spectrophotometry; in short: as §6
[19] = biological target: Fructose-1,6-bisphosphatase 1 (Homo sapiens, UniProt P09467, D128A); test: Inhibition of human FBPase D127A mutant expressed in Escherichia coli BL21 (DE3) using FBP as substrate incubated for 5 mins by malachite green dye based spectrophotometry; in short: as §4
Chain of Fructose-1,6-bisphosphatase 1 (Homo sapiens, UniProt P09467, D128A) (P09467 2-338 D128A limits assumed): as the sequence (P09467 2-338 C93S limits assumed) above, with S92C, D127A counted along it

[20] = biological target: T1, Fructose-1,6-bisphosphatase 1 (Homo sapiens); test: Competitive inhibition of human FBPase expressed in Escherichia coli BL21 (DE3) using FBP as substrate incubated for 5 mins in presence of Mg2+ by malachite green dye based spectrophotometry
In short: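 Malachite-green phosphate readout of human FBPase (300 nM, E. coli-expressed) in 50 mM Tris-HCl pH 7.4 with 0.4 mM FBP, 5 min at 37 °C. Compound concentration was varied at fixed Mg2+ levels, with Mg2+ raised from 1 mM to 10 mM, to assess competition with Mg2+.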

[21] = biological target: T2, Fructose-1,6-bisphosphatase 1 (Homo sapiens, UniProt P09467); test: Binding affinity to human FBPase expressed in Escherichia coli BL21 (DE3) assessed as dissociation constant at 100 uM by UV-visible spectroscopy
T2 sequence (P09467 whole entry): T1 sequence (whole entry)

## CCOC(=O)C(C)(C)Oc1ccc(F)c(/C=C/[N+](=O)[O-])c1
Hepatocyte [1]
  inhibition at 400 µM: 90%
Hepatocyte [2]
  inhibition: Dose-dependent effect
[3]
  Activity: Non-Toxic
Hepatocyte [4]
  inhibition: inactive
Hepatocyte [5]
  inhibition at 100 µM: 95%
Hepatocyte [6]
  inhibition: Dose-dependent effect
[7]
  viability at 6 h: > 80%
[8]
  Activity: Non-Toxic
Hepatocyte [9]
  inhibition: Dose-dependent effect
[10]
  IC50: 640 nM
Hepatocyte [11]
  Activity: Non-Toxic
Hepatocyte [12]
  inhibition: Active
Hepatocyte [13]
  Activity: Non-Toxic
[14]
  Activity: Non-Toxic
Hepatocyte [15]
  inhibition: Active

## O=[N+]([O-])/C=C/c1cccc(F)c1
Homo sapiens
  Ratio IC50: 13
[16]
  inhibition: 100%
[17]
  Activity: Active
[18]
  inhibition: Active
[10]
  IC50: 620 nM
[19]
  IC50: 4000 nM
[20]
  inhibition: Active

## N#Cc1ccc(/C=C/[N+](=O)[O-])cc1
Homo sapiens
  Ratio IC50: 5.7
[16]
  inhibition: 100%
[17]
  Activity: Active
[18]
  inhibition: Active
[10]
  IC50: 340 nM
[19]
  IC50: 2000 nM
[21]
  Kd: 54000 nM
[20]
  inhibition: Active
